In publication PMC3518043 (Biochemistry, 2012):

What was measured:
Assay type in all cases: binding
[1] = system: immobilized histone H3 (1-11); experiment: surface plasmon resonance
[2] = system: histone H3 combinatorial peptide library; experiment: on-bead 5,000-member combinatorial histone H3 library screen; settings: for occurrence of peptides with high methylation at H3K4 (me2/3) / occurrence of peptides with low methylation at H3K4 (K4unmod and K4me): PHD1-2 screen
How it was run: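 One-bead-one-peptide H3 combinatorial library (5,000 members) incubated sequentially with GST-tagged PHD fingers, GST-specific primary antibody, biotinylated secondary antibody, then streptavidin-alkaline phosphatase for bead detection.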

[3] = system: unmodified histone H3 N-terminus (first eleven amino acids); experiment: Amplified Luminescent Proximity Homogeneous Assay; settings: 10 μM protein, only biotin- or only 6×His-peptide
How it was run: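 Recombinant CHD5 PHD constructs and H3 (1-11) peptides carrying either a 6×His tag or biotin were diluted in StabilCoat buffer to final 10 μM protein and 1 μM peptide. Mixtures shaken 30 min at ambient temperature. Donor and acceptor beads added at 15 μg/mL each (working), then shaken 30 min in the dark. Emission read at 570/100 nm with ALPHA filters.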

[4] = system: histone H3 tail peptide (1-12); experiment: 1H,15N HSQC NMR titration with H3 peptide; settings: 0.1 mM 15N-labeled PHD1-2; H3 (1-12)
How it was run: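 15N-labelled CHD5 PHD1-2 expressed in E. coli BL21(DE3) pLysS grown in 15NH4Cl minimal medium and induced with 0.5 mM IPTG. GST fusion purified on glutathione agarose and tag cleaved with PreScission protease. Buffer was 20 mM Tris pH 6.8, 150 mM NaCl, 3 mM DTT. 1H,15N HSQC spectra of 0.1 mM protein recorded at 600 MHz with increasing amounts of H3 (1-12) peptide.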

histone H3 N-terminus = experiment: overall signal intensity in histone peptide array / peptide screens; settings: both peptide screens; at the same molar concentrations
[5] = bivalent binding model (bivalent analyte), pH 7.5

B1: PHD1-2: tandem PHD-fingers of CHD5 (338-468), GST fusion in pGEX-KG; tag cleaved for SPR and NMR (protein)
chain: YETDHQDYCEVCQQGGEIILCDTCPRAYHLVCLDPELEKAPEGKWSCPHCEKEGIQWEPKDDDDEEEEGGCEEEEDDHMEFCRVCKDGGELLCCDACPSSYHLHCLNPPLPEIPNGEWLCPRCTCPPLKGK
modifications: left off: GST, end not stated, kept
Which “increase in affinity (lower Kd) compared with PHD1 and PHD2 alone” value ([1]; 1:1 Langmuir model) does the source give for B1 here?
Its value is 4-11 fold.

What about the off-rate kd ([1]; 1:1 Langmuir model, biotinylated H3 (1-11) on SA chip, pH 7.5) of the same molecule?
The off-rate kd was 0.00348 ± 5e-05 s⁻¹.

What about the ka1 [1, 5] of the same molecule?
The ka1 was 324 ± 11 M⁻¹ s⁻¹.

What about the ka2 [1, 5] of the same molecule?
Its ka2 is 2.9×10^−5 ± 1×10^−6 1/RUs.

And the kd1 [1, 5]?
The kd1 was 0.120 ± 0.005 s⁻¹.

What about the kd2 [1, 5] of the same molecule?
Its kd2 is 0.00218 ± 3e-05 s⁻¹.

And the “slower last off-rate (kd) compared with individual domains” value ([1]; last off-rate of PHD1-2 vs kd values of individual domains)?
The value was 5-6 fold.

And the “occurrence of unmodified lysine-4 among positive beads” value ([2]; H3K4unmod, MALDI-TOF identification)?
Its value is 44 out of 90.

And the “occurrence of H3T3 phosphorylation among positive beads” value ([2]; H3T3ph)?
Its value is 0 out of 90.

And the “occurrence of H3T6 phosphorylation among positive beads” value ([2]; H3T6ph)?
Its value is 0 out of 90.

And the “occurrence of peptides with high methylation at H3K4 (me2/3)” value ([2]; all peptides)?
The value was 13%.

And the “occurrence of peptides with low methylation at H3K4 (K4unmod and K4me)” value ([2]; all peptides)?
The value was 74%.

And the “occurrence of peptides with high methylation at H3K4 (me2/3)” value ([2]; peptides also containing R2me2a or R2me2s)?
Its value is 6%.

What about the “occurrence of peptides with low methylation at H3K4 (K4unmod and K4me)” value ([2]; peptides only containing Rme2a/s at H3R2) of the same molecule?
Its value is 91%.

And the “ALPHA signal with either functionalized peptide alone” value [3]?
Its value is “no signal above background”.

And the “binding events in NMR titration” value [4]?
Its value is “two distinct binding events”.

What about the “overall signal intensity compared to either domain alone” value (histone H3 N-terminus) of the same molecule?
The value was “notably higher”.
